Test results published in ChEMBL document CHEMBL4152203, “Antiproliferative hydrogen sulfide releasing evodiamine derivatives and their apoptosis inducing properties” (Eur J Med Chem, 2018).
The source made the active and inactive calls. No cut-off for these calls is given here.

Legend:
HL-60 [1] = test: Antiproliferative activity against human HL60 cells after 72 hrs by MTT assay; assay type: functional, cell-based; details: HL-60, 72 h
Method in brief: (§1)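 Cells seeded and pre-incubated 24 h at 37 °C, 5% CO2, then exposed to compounds for 72 h. MTT (5 mg/mL stock) added for 4 h, formazan dissolved in DMSO for 10 min at room temperature, absorbance read at 570 nm. 0.1% DMSO as negative and 5-FU as positive reference. IC50 derived from inhibition ratios; mean ± SD of three independent experiments.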

HL-60 [2] = test: Induction of apoptosis in human HL60 cells assessed as upregulation of caspase9 level at 0.3 to 1.2 uM after 48 hrs by Western blot analysis; assay type: functional, cell-based
Method in brief: (§2)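 HL-60 treated in triplicate with 0.3, 0.6 or 1.2 μM compound; exposure is 72 h in the methods and 48 h in the legend. Lysates were run on 10% SDS-PAGE, transferred to nitrocellulose, blocked in 5% milk, and probed overnight at 4 °C with monoclonal antibodies (Bcl-2, Bax, cytochrome c, caspase-9/-3, p53, cyclin B1, cdc2). ECL detection; densitometry relative to GAPDH.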

HL-60 [3] = test: Cell cycle arrest in human HL60 cells assessed as accumulation at G2/M phase at 0.3 uM after 48 hrs by propidium iodide/RNase A staining-based flow cytometric analysis (reference value: 10.19%); assay type: functional
HL-60 [4] = test: Induction of apoptosis in human HL60 cells assessed as early apoptotic cells at 1.2 uM after 48 hrs by Annexin V-FITC/propidium iodide staining-based flow cytometric analysis (reference value: 2.31%); assay type: functional
MCF7 = test: Antiproliferative activity against human MCF7 cells after 72 hrs by MTT assay; assay type: functional, cell-based; details: MCF7, 72 h; method in brief: as §1
HL-60 [5] = test: Cell cycle arrest in human HL60 cells assessed as accumulation at G2/M phase at 0.6 uM after 48 hrs by propidium iodide/RNase A staining-based flow cytometric analysis (reference value: 10.19%); assay type: functional
HL-60 [6] = test: Induction of apoptosis in human HL60 cells assessed as early apoptotic cells at 1.2 uM after 48 hrs by Annexin V-FITC/propidium iodide staining-based flow cytometric analysis (reference value: 1.11%); assay type: functional
HL-60 [7] = test: Induction of apoptosis in human HL60 cells assessed as decrease in cdc2 protein expression level at 0.3 to 1.2 uM after 48 hrs by Western blot analysis; assay type: functional, cell-based; method in brief: as §2
HL-60 [8] = test: Induction of apoptosis in human HL60 cells assessed as early apoptotic cells at 0.6 uM after 48 hrs by Annexin V-FITC/propidium iodide staining-based flow cytometric analysis (reference value: 1.11%); assay type: functional
SGC-7901 = test: Antiproliferative activity against human SGC7901 cells after 72 hrs by MTT assay; assay type: functional, cell-based; details: SGC-7901, 72 h; method in brief: as §1
HL-60 [9] = test: Induction of apoptosis in human HL60 cells assessed as increase in Bax level at 0.3 to 1.2 uM after 48 hrs by Western blot analysis; assay type: functional, cell-based; method in brief: as §2
HL-60 [10] = test: Induction of mitochondrial membrane potential loss in human HL60 cells assessed as cell population with mitochondrial membrane potential collapse at 0.3 uM after 48 hrs by JC1 staining-based flow cytometry analysis (reference value: 7.65%); assay type: functional
HL-60 [11] = test: Cell cycle arrest in human HL60 cells assessed as accumulation at G2/M phase at 1.2 uM after 48 hrs by propidium iodide/RNase A staining-based flow cytometric analysis (reference value: 10.19%); assay type: functional
HL-60 [12] = test: Induction of apoptosis in human HL60 cells assessed as early apoptotic cells at 0.3 uM after 48 hrs by Annexin V-FITC/propidium iodide staining-based flow cytometric analysis (reference value: 1.11%); assay type: functional
Bel-7402 = test: Antiproliferative activity against human Bel7402 cells after 72 hrs by MTT assay; assay type: functional, cell-based; details: Bel-7402, 72 h; method in brief: as §1
HL-60 [13] = test: Cell cycle arrest in human HL60 cells assessed as accumulation at G1 phase at 0.3 uM after 48 hrs by propidium iodide/RNase A staining-based flow cytometric analysis (reference value: 65.75%); assay type: functional
HL-60 [14] = test: Cell cycle arrest in human HL60 cells assessed as accumulation at S phase at 1.2 uM after 48 hrs by propidium iodide/RNase A staining-based flow cytometric analysis (reference value: 24.06%); assay type: functional
HL-60 [15] = test: Induction of apoptosis in human HL60 cells assessed as increase in p53 protein level at 0.3 to 1.2 uM after 48 hrs by Western blot analysis; assay type: functional, cell-based; method in brief: as §2
HL-60 [16] = test: Cell cycle arrest in human HL60 cells assessed as accumulation at G1 phase at 0.6 uM after 48 hrs by propidium iodide/RNase A staining-based flow cytometric analysis (reference value: 65.75%); assay type: functional
HL-60 [17] = test: Induction of mitochondrial membrane potential loss in human HL60 cells assessed as cell population with intact mitochondrial membrane potential at 1.2 uM after 48 hrs by JC1 staining-based flow cytometry analysis (reference value: 92.35%); assay type: functional
HL-60 [18] = test: Cell cycle arrest in human HL60 cells assessed as accumulation at S phase at 0.3 uM after 48 hrs by propidium iodide/RNase A staining-based flow cytometric analysis (reference value: 24.06%); assay type: functional
HL-60 [19] = test: Cell cycle arrest in human HL60 cells assessed as accumulation at S phase at 0.6 uM after 48 hrs by propidium iodide/RNase A staining-based flow cytometric analysis (reference value: 24.06%); assay type: functional
HL-60 [20] = test: Induction of mitochondrial membrane potential loss in human HL60 cells assessed as cell population with mitochondrial membrane potential collapse at 1.2 uM after 48 hrs by JC1 staining-based flow cytometry analysis (reference value: 7.65%); assay type: functional
HL-60 [21] = test: Induction of apoptosis in human HL60 cells assessed as necrotic cells at 1.2 uM after 48 hrs by Annexin V-FITC/propidium iodide staining-based flow cytometric analysis (reference value: 0.02%); assay type: functional
HL-60 [22] = test: Induction of mitochondrial membrane potential loss in human HL60 cells assessed as cell population with mitochondrial membrane potential collapse at 0.6 uM after 48 hrs by JC1 staining-based flow cytometry analysis (reference value: 7.65%); assay type: functional
Caco-2 = test: Antiproliferative activity against human Caco2 cells after 72 hrs by MTT assay; assay type: functional, cell-based; details: Caco-2, 72 h; method in brief: as §1
HL-60 [23] = test: Induction of apoptosis in human HL60 cells assessed as necrotic cells at 0.6 uM after 48 hrs by Annexin V-FITC/propidium iodide staining-based flow cytometric analysis (reference value: 0.02%); assay type: functional
HL-60 [24] = test: Induction of mitochondrial membrane potential loss in human HL60 cells assessed as cell population with intact mitochondrial membrane potential at 0.3 uM after 48 hrs by JC1 staining-based flow cytometry analysis (reference value: 92.35%); assay type: functional
HL-60 [25] = test: Induction of apoptosis in human HL60 cells assessed as decrease in cyclin B1 protein expression level at 0.3 to 1.2 uM after 48 hrs by Western blot analysis; assay type: functional, cell-based; method in brief: as §2
HL-60 [26] = test: Induction of apoptosis in human HL60 cells assessed as upregulation of caspase3 level at 0.3 to 1.2 uM after 48 hrs by Western blot analysis; assay type: functional, cell-based; method in brief: as §2
HL-60 [27] = test: Induction of apoptosis in human HL60 cells assessed as early apoptotic cells at 0.3 uM after 48 hrs by Annexin V-FITC/propidium iodide staining-based flow cytometric analysis (reference value: 2.31%); assay type: functional
HL-60 [28] = test: Induction of apoptosis in human HL60 cells assessed as apoptotic cells after 48 hrs by Annexin V-FITC/propidium iodide staining-based flow cytometric analysis; assay type: functional, cell-based

Q: With `CN1c2ccccc2C(=O)N2CCc3c(n(CCCCC(=O)OCCCCOc4ccc(-c5cc(=S)ss5)cc4)c4ccccc34)C21` (configuration not stated) as the compound, how does the IC50 (HL-60 [1]) read?
A: The IC50 was 0.58 µM.

Q: And the Activity (HL-60 [2])?
A: Its Activity is “Active”.

Q: What about the Activity (HL-60 [3]) of the same compound?
A: The Activity was 11.41%.

Q: What about the Activity (HL-60 [4]) of the same compound?
A: Its Activity is 48.08%.

Q: And the IC50 (MCF7)?
A: The IC50 was 44.8 µM.

Q: And the Activity (HL-60 [5])?
A: The Activity was 16.63%.

Q: What about the Activity (HL-60 [6]) of the same compound?
A: Its Activity is 12.6%.

Q: What about the Activity (HL-60 [7]) of the same compound?
A: Its Activity is “Active”.

Q: And the Activity (HL-60 [8])?
A: Its Activity is 15.56%.

Q: And the IC50 (SGC-7901)?
A: Its IC50 is over 50 µM.

Q: What about the Activity (HL-60 [9]) of the same compound?
A: The Activity was “Active”.

Q: What about the Activity (HL-60 [10]) of the same compound?
A: The Activity was 13.33%.

Q: And the Activity (HL-60 [11])?
A: The Activity was 22.02%.

Q: And the Activity (HL-60 [12])?
A: Its Activity is 4.53%.

Q: What about the IC50 (Bel-7402) of the same compound?
A: The IC50 was 48.9 µM.

Q: And the Activity (HL-60 [13])?
A: Its Activity is 47.1%.

Q: What about the Activity (HL-60 [14]) of the same compound?
A: The Activity was 42.66%.

Q: And the Activity (HL-60 [15])?
A: Its Activity is “Active”.

Q: What about the Activity (HL-60 [16]) of the same compound?
A: Its Activity is 38.55%.

Q: And the Activity (HL-60 [17])?
A: Its Activity is 64.99%.

Q: What about the Activity (HL-60 [18]) of the same compound?
A: Its Activity is 41.49%.

Q: What about the Activity (HL-60 [19]) of the same compound?
A: Its Activity is 41.81%.

Q: What about the Activity (HL-60 [20]) of the same compound?
A: The Activity was 35.01%.

Q: What about the Activity (HL-60 [21]) of the same compound?
A: The Activity was 0.11%.

Q: What about the Activity (HL-60 [22]) of the same compound?
A: The Activity was 21.32%.

Q: And the IC50 (Caco-2)?
A: The IC50 was 2.02 µM.

Q: And the Activity (HL-60 [23])?
A: Its Activity is 0.48%.

Q: And the Activity (HL-60 [24])?
A: The Activity was 86.67%.

Q: What about the Activity (HL-60 [25]) of the same compound?
A: Its Activity is “Active”.

Q: What about the Activity (HL-60 [26]) of the same compound?
A: The Activity was “Active”.

Q: And the Activity (HL-60 [27])?
A: The Activity was 6.74%.

Q: And the Activity (HL-60 [28])?
A: Its Activity is “Dose-dependent effect”.
